Assay results: the EternaBench riboswitch data

Tested on: MS2 coat protein
Assay: apparent Kd, MS2 coat protein; higher = weaker binding; RNA-MaP array; theophylline 2 mM where present
Method in brief: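 SNAP-549-labelled MS2 coat protein, doubled from 0.7 or 1.5 nM to 3 µM, was titrated over designs transcribed by stalled E. coli RNA polymerase on Illumina sequencing-chip clusters. Titrations were run without and then with constant ligand in 100 mM Tris-HCl pH 7.5, 80 mM KCl, 4 mM MgCl2, BSA, DTT, yeast tRNA and Tween-20. The apparent Kd is the median of filtered per-cluster fits to green signal normalised to red-channel RNA signal and control-cluster median Fmax.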

[1] = designed as: OFF switch for theophylline, no ligand
[2] = ligand present: theophylline, designed as: OFF switch for theophylline
[3] = designed as: ON switch for theophylline, no ligand
[4] = ligand present: theophylline, designed as: ON switch for theophylline

Sequence | apparent Kd [1] [nM] | apparent Kd [2] [nM] | apparent Kd [3] [nM] | apparent Kd [4] [nM]
UGACGAUACCUGGAUACCAGCGACAUGAGGAUCACCCAUGUAUGAGGAUCAGCCAUGUUAUGCCCUUGGCAGCCACGAAGGUCUU | 33 | 224 | – | –
ACACAUGAGGAUCACCCAUGUCCAAUAGAUACCAGUGAUACGGUGCACCCUUGGCAGCUGUUGCUGAGUGAUGGUUCCCUCGGAA | – | – | 125 | 164
UCUUACUUGGUAGAUACCAGCGUGUUAUCUUUCUUUUGACAUGAGGAUCACCCAUGUAUAUGCCCUUGGCAGCUGCGUAGUGUGU | – | – | 33.7 | 32.5
AGCCCAUUACAUGAGGAUCACCCAUGUGAUACCAGUCAGGAAACUGACCCUUGGCAGCGCAUGAGGAUCACCCAUGCGCUGGGCA | 12 | 11.4 | – | –
ACUAGUUGUGCAGAUACCAGACAUGAGGAUCACCCAUGUUUGGGAUCUAAUGAUCAUCUUGUCCCUUGGCAGCUGUACAUCUAGA | 78.5 | 33.9 | – | –
UCGUGUAUAUCGGAUACCAGUGAAAUCGAUACAUGAGGAUCACCCAUGUGAGUUGAUGUACACCCUUGGCAGCUGUAUAUAUCUA | – | – | 16.2 | 12.4
UGUAACAUGAGGAUCACCCAUGUGAGUGAUACCAGAUUAGUAGUAGUCCCUUGGCAGCACAUUGGGCGAGUGUAUAGUCUAUGCG | – | – | 171 | 118
UGACAUUGCUCAGAUACCAGACAUGAGGAUCACCCAUGUACCAAGAAAGUACAAUAAAAUGUCCCUUGGCAGCUGAGCAAUGUCU | 66.8 | 487 | – | –
CGAUGAUCGAGGGAUACCAGAAAUGGUAUUCCUUUAUUUCUUACAUGAGGAUCACCCAUGUUCCCUUGGCAGCUUUUGAUCAUCG | 86.5 | 149 | – | –
AAAUAGGUAGGAGAUACCAGAUACGUUAACAUGAGGAUCACCCAUGUGUAUGCACUUAGUGUCCCUUGGCAGCUCGAGGAUCUGG | – | – | 30.7 | 35.3
GACAUGAGGAUCACCCAUGUAUUGGGUGAUACCAGCCUGAAUCAUGGCCCUUGGCAGCACCGCGCUAACUUUAUGUUUGCGAACC | – | – | 49.7 | 160
ACAUCCAGAUUAAUCGUGGGCAUACUCGAUACCAGUAUUUUAAUCUACCCUUGGCAGCGACAUGAGGAUCACCCAUGUGCGAUGA | 12.8 | 21.1 | – | –
CGCAACCCUAAGGGAUUGUGGUUAUUAGAUACCAGUAUGAUGCAAUACCCUUGGCAGCUAAUACAUGAGGAUCACCCAUGUUGCG | – | 59.5 | – | –
AUCGUACCUAAUGAUACCAGCAAGUGAUCAUAACAUGAGGAUCACCCAUGUAAUCAGUGAUGCCCUUGGCAGCAUAAUCGAUACA | – | – | 146 | 88
GAGCUGAUGUAGAGCGAAUAUUCGAGAGAUACCAGUACAGAAAUGUACCCUUGGCAGCUCAACUUUACAUGAGGAUCACCCAUGU | 13.7 | 25 | – | –
ACAUGAGGAUCACCCAUGUCACGGCACGAUACCAGCUGAUCCGGUGGCCCUUGGCAGCGUCACGUUUGGUCCCGCGGAUGACACG | – | – | 64.3 | 60.4
GGCGGACUUAUAGAUACCAGCACAUGAGGAUCACCCAUGUUUGGUCGCACCUCAGUCCUGUGCCCUUGGCAGCUAUGAUAGAUUU | 17.3 | 95.1 | – | –
AUGUCGUUGAAUACAGCGGCAUGGAGUGAUACCAGAAUGAUCAAAUUCCCUUGGCAGCAUCACAUGAGGAUCACCCAUGUUCGAU | – | – | 29.1 | 34.3

Sequence | apparent Kd [1] [nM] | apparent Kd [2] [nM] | apparent Kd [3] [nM] | apparent Kd [4] [nM]
AUAACAUGAGGAUCACCCAUGUAAGCAGAUACCAGCUAGGAAACUAGCCCUUGGCAGCUGCAAUCAUGGGUGUGGUAUCUGCUAA | 28.2 | 39.7 | – | –
ACACACAUGAGGAUCACCCAUGUAAUAGAUACCAGUGACGCGGUGCACCCUUGGCAGCUGCUGCUGAGUGAUGGUUCCCUCGGAA | 21.1 | 34.7 | – | –
AAACAUUGCUCAGAUACCAGACAUGAGGAUCACCCAUGUACCAAGGUAACCGAAAGGCAUGUCCCUUGGCAGCUGAGCAAUGAAA | 13.7 | 240 | – | –
GGUCUGAAAACCGAUCAAAGAUCGGAAGAUACCAGAGGGUGAUCCCUCCCUUGGCAGCUUCACAUGAGGAUCACCCAUGUAGACC | – | – | 192 | 151
GGUGGCUGGAUCGAUACCAGCCACCACCGAUAGACCACAUGAGGAUCACCCAUGUUGGGUGGCCCUUGGCAGCGGUCCGGCUGCC | – | – | 278 | 1290
CUGGCAGGAUGAUCCGCUGUCAGGGCUGAUACCAGCCACGAAAGUGGCCCUUGGCAGCAGCAAACAUGAGGAUCACCCAUGUAAA | – | – | 144 | 266
ACGUCCGGAUUGAUCGUGGGCAUGGUCGAUACCAGUAUUUUAAUCUACCCUUGGCAGCGACAUGAGGAUCACCCAUGUGCGAUGA | 16.9 | 42.6 | – | –
AGCAUGUUAUCAGAUACCAGACAUCUUUUAAUACAUAUUACAUGAGGAUCACCCAUGUUGGUCCCUUGGCAGCUGAAAUAUUUCA | – | – | 256 | 80.5
UGUACAUGAGGAUCACCCAUGUUACGCGAUACCAGACAUGAGAGUGUCCCUUGGCAGCGUGGAGCUGAUACGGCGGGAAGCCGGA | – | – | 43.7 | 39.5
AACAUGAGGAUCACCCAUGUAAUAUGGGAUACCAGAGACGAAAGUCUCCCUUGGCAGCCCAAGCUGCUCCAUACGAAAGUAUGGU | – | – | 65.2 | 18
ACAUGAGGAUCACCCAUGUUCCUCGCCGAUACCAGUGAAGAAGAACGCCCUUGGCAGCGGAAAGAAUAUAUUGGAGAUGAUAUAU | 219 | 316 | – | –
ACAUGAAGAACAGCGGUGGGCGCGCUCGAUACCAGUAUUUUAACCUACCCUUGGCAGCGACAUGAGGAUCACCCAUGUGAGAUGA | 17.3 | 26.9 | – | –
GGUAUUGGAACAGAUACCAGUAUCUGUUGAUCCUACAUGAGGAUCACCCAUGUUAGAAAGUACCCUUGGCAGCUGUAAUAAUGCC | 48.1 | 81.6 | – | –
AGACAUGUAGGAUAAUUGACUAUUACAGAUACCAGACUGUCUAAUGUCCCUUGGCAGCUGCAUUACAUGAGGAUCACCCAUGUUA | 22.6 | 20.2 | – | –
AUCGUACCUGAGGAUACCAGCAUGUGAUCAUAACAUGAGGAUCACCCAUGUAAUCAGUGAUGCCCUUGGCAGCUUGGUCGGUACA | – | – | 51.6 | 26.4
ACGACGCAUAGUGAUACCAGUAGAACAUGAGGAUCACCCAUGUCAGAUAUGUUCUAAUACUGCCCUUGGCAGCACUAUGCGUCAG | – | – | 260 | 134
CAGCCUGGUUGGUAAAUCCCUCAUCGUGAUACCAGUCGAGUGAUCGACCCUUGGCAGCACAUGAGGAUCACCCAUGUGCUCGUAU | 25.1 | 23.1 | – | –
